From article PMC10692362 (Acta Pharmaceutica Sinica. B, 2023)
Numbering of substitutions follows the chain as printed. Values joined by “and” are separate entries in the source; they are usually repeats but may differ in a detail not shown here. Equal values may be shown once.

Key:
MCF-7 tumor xenograft = MCF-7 tumor xenograft model in BALB/c nude mice; format: in vivo
Outline: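 Female BALB/c nude mice (15–18 g, 5 weeks old) received 1 × 10⁷ MCF-7 cells in 100 μL PBS into the right axillary mammary fat pad. Tumour volume (W² × L × 0.5) and body weight were measured every 2 days. Mice were sacrificed on Day 33. Tumours were assessed by IHC (Ki-67, ERα) and ERα Western blot.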

ERα C530S mutant = target: T1, ERα C530S mutant (Homo sapiens, UniProt P03372, C530S); test: Immunoblot analysis of ERα C530S mutant protein in HEK-293T cells; format: cell-based; conditions: HEK-293T^C530S cells, compared with wild type
T1 sequence (P03372 1-595 C530S): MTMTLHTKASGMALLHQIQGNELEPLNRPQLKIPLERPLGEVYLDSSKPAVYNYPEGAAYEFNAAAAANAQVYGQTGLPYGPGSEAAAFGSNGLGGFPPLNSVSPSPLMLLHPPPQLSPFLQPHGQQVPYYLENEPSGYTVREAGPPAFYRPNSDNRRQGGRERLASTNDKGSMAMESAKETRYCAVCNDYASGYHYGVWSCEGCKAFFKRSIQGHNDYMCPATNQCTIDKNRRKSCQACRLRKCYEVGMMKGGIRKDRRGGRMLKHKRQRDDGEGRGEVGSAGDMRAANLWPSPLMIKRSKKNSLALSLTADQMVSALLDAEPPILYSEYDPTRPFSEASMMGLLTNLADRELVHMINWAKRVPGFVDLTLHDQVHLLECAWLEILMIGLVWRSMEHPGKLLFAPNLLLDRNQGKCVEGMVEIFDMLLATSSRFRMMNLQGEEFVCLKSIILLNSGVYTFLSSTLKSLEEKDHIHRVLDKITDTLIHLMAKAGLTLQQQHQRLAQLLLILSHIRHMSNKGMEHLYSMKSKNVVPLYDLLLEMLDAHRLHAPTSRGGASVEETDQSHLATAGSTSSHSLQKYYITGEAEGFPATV
Outline: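 HEK-293T cells transfected with a plasmid carrying the single C530→S530 ERα point mutation, then treated with test compound. Cells lysed in RIPA buffer; proteins separated by SDS-PAGE and transferred to PVDF. Membranes blocked with 5% skim milk, probed overnight with rabbit anti-ERα and mouse anti-β-actin (loading control), then goat anti-rabbit secondary for 1 h. Developed by ECL.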

T-47D cells = test: Cell viability assay; format: cell-based, human; conditions: Homo sapiens, T47D, 72 h, read-out: T-47D IC50
ERα [1] = target: T2, ERα (Homo sapiens, UniProt P03372); test: cell-based; format: cell-based
T2 sequence (P03372 1-595): T1 sequence (P03372 1-595 C530S) with S530C

human ERα LBD = target: T3, human ERα LBD (Homo sapiens, UniProt P03372); test: Competitive fluorescence polarization binding assay, ERα
T3 sequence (P03372 311-547 limits assumed): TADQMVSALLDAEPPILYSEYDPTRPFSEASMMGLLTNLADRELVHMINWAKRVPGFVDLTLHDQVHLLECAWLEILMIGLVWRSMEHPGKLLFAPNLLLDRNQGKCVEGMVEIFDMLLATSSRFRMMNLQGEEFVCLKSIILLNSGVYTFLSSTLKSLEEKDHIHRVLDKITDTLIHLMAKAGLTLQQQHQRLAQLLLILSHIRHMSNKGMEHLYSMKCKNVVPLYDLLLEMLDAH

ERα [2] = target: T2, ERα; test: Immunoblot analysis of ERα degradation in MCF-7 cells; format: cell-based
ERα [3] = target: T2, ERα; test: Immunoblot analysis of ERα degradation in LCC-2 cells; format: cell-based; conditions: 5 μmol/L over 12 h
LCC-2 cells = test: Cell viability assay on tamoxifen-resistant LCC-2 cells; format: cell-based; conditions: Homo sapiens, LCC2, read-out: LCC-2 IC50
[4] = target: T4, ERα Y537S and C381S–C417S–Y537S proteins (Homo sapiens, UniProt P03372, Y537S); test: Intact mass spectrometry to assess covalency; format: binding; conditions: 20 μmol/L compound : 1 μmol/L protein, 4 °C overnight
T4 sequence (P03372 305-554 Y537S): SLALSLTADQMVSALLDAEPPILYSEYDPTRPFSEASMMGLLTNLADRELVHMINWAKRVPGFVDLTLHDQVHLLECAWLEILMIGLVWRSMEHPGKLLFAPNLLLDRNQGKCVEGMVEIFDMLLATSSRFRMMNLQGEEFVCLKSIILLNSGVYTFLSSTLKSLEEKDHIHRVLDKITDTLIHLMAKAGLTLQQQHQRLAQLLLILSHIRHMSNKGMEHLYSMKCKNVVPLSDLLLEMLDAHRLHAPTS

human ERβ LBD = human ERβ LBD (Homo sapiens, UniProt Q92731); test: Competitive fluorescence polarization binding assay, ERβ
ERβ = ERβ (Homo sapiens, UniProt Q92731); format: cell-based; conditions: 5 μmol/L, HEK-293T cells
Outline: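 Transfected HEK-293T cells treated with test compound; ERβ protein assessed by immunoblot. Lysates prepared with RIPA buffer, resolved by SDS-PAGE and transferred to PVDF. Membranes blocked in 5% skim milk and developed by ECL, with β-actin as loading control.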

[5] = IC50 estradiol/IC50 compound × 100, estradiol = 100%

Chain of human ERβ LBD (Q92731 264-498 limits assumed): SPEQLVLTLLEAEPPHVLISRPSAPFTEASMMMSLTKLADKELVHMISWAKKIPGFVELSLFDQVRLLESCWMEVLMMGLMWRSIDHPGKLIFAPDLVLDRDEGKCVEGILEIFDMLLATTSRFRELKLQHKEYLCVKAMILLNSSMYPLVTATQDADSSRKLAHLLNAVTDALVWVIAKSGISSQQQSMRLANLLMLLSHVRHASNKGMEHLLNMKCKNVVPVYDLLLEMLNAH
Chain of ERβ (Q92731 whole entry): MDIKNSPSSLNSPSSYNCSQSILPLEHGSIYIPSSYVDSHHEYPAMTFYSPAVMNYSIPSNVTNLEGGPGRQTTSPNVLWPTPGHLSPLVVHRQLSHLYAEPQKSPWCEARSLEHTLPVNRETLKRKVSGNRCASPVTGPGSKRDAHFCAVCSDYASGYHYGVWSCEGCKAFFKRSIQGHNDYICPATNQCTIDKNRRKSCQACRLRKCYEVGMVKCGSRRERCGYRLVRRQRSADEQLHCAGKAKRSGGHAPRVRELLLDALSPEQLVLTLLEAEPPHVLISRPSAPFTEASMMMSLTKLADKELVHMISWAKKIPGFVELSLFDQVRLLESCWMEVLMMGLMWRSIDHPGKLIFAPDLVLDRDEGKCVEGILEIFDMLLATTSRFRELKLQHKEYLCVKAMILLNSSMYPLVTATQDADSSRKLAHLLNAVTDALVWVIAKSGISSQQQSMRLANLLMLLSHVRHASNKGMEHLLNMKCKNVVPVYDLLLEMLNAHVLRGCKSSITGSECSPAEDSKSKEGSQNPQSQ

Question: How did the “ERα level in xenograft tumors (IHC, Western blot)” value (MCF-7 tumor xenograft; 4 mg/kg ip) turn out when `CC(C)=CC(=O)Nc1ccc(C2=C(c3ccc(O)cc3)C3OC2CC3S(=O)(=O)N(CC(F)(F)F)c2ccc(O)cc2)cc1` (stereo not drawn) [Compound 29c, N-(4-(3-(4-Hydroxyphenyl)-5-(N-(4-hydroxyphenyl)-N-(2,2,2-trifluoroethyl)sulfamoyl)-7-oxabicyclo[2.2.1]hept-2-en-2-yl)phenyl)-3-methylbut-2-enamide] was run?
Answer: significantly degrade ERα

Question: What about the “TGI (tumor growth inhibition)” value (MCF-7 tumor xenograft; 4 mg/kg ip every other day, Day 32) of the same compound?
Answer: 92%

Question: What about the “Tumor weight, 29c compared with Ful” value (MCF-7 tumor xenograft; both at 2 mg/kg) of the same compound?
Answer: no statistically significant difference in tumor weight

Question: And the “H&E analysis of main visceral organs” value (MCF-7 tumor xenograft; heart, liver, spleen, kidney, ip administration)?
Answer: did not show significant changes in the main visceral organs

Question: And the “Body weight of mice” value (MCF-7 tumor xenograft; ip 2 or 4 mg/kg every other day)?
Answer: did not apparently reduce mice body weight

Question: And the “Tumor cell proliferation (Ki-67 IHC)” value (MCF-7 tumor xenograft; ip administration)?
Answer: significantly reduced tumor cell proliferation

Question: What about the “Tumor growth inhibition activity” value (MCF-7 tumor xenograft; ip dose of 2 or 4 mg/kg) of the same compound?
Answer: significant tumor growth inhibition

Question: What about the “ERα C530S degradation ability” value (ERα C530S mutant) of the same compound?
Answer: decreased

Question: What about the IC50 (T-47D cells) of the same compound?
Answer: 870 ± 150 nM

Question: What about the IC50 (ERα [1]) of the same compound?
Answer: 23 nM

Question: And the “Agonist mode ERα Eff (%E2)” value (ERα [1]; control as 0%, 10 nmol/L E2 as 100%)?
Answer: 5 ± 1 %E2

Question: What about the “Antagonist mode ERα Eff (%E2)” value (ERα [1]; with 10 nmol/L 17β-estradiol) of the same compound?
Answer: 76 ± 1 %E2

Question: And the Ki (human ERα LBD)?
Answer: 0.09 nM

Question: And the “RBA ERα” value (human ERα LBD; [5])?
Answer: 30.44% and 30.44 ± 1.13%

Question: And the α/β ratio (human ERα LBD; ratio of RBA ERα to RBA ERβ)?
Answer: 49.90

Question: And the “ERα degradation time course, MCF-7” value (ERα [2]; 5 μmol/L over 24 h)?
Answer: completely degraded

Question: What about the “ERα degradation (immunoblot) at 1 μmol/L” value (ERα [2]; MCF-7 cells, 1 μmol/L) of the same compound?
Answer: efficient ability to degrade ERα

Question: And the “ERα degradation (immunoblot)” value (ERα [2]; MCF-7 cells, 1 or 5 μmol/L)?
Answer: effective in inducing ERα degradation

Question: And the “ERα degradation time course, LCC-2” value (ERα [3])?
Answer: completely degraded

Question: What about the IC50 (LCC-2 cells) of the same compound?
Answer: 2100 ± 370 nM

Question: What about the “Covalent adduct with ERα (intact MS)” value [4] of the same compound?
Answer: specifically and covalently bound to residue C530

Question: And the Ki (human ERβ LBD)?
Answer: 10.9 nM

Question: And the “RBA ERβ” value (human ERβ LBD; [5])?
Answer: 0.61 ± 0.11%

Question: And the “ERβ degradation (immunoblot)” value (ERβ)?
Answer: no degradation capacity for ERβ
